# Measurements from ChEMBL document CHEMBL1131242, “6beta-Acetoxynortropane: a potent muscarinic agonist with apparent selectivity toward M2-receptors” (J Med Chem, 1998).
# Residue numbers refer to the chain shown, from its start.
# Key:
# [1] = target: Muscarinic acetylcholine receptor M3 (Rattus norvegicus) (UniProt P08483); details: Membrane; 300 uM
# [2] = target: T1, Neuronal acetylcholine receptor; alpha4/beta2 (Rattus norvegicus, UniProt P09483+P12390); assay: Inhibition of binding of [3H]nicotine to Nicotinic acetylcholine receptor alpha4-beta2 in rat cerebral cortical membranes at 100 uM concentration; format: cell membranes, Membrane
# T1 sequence (P09483 whole entry): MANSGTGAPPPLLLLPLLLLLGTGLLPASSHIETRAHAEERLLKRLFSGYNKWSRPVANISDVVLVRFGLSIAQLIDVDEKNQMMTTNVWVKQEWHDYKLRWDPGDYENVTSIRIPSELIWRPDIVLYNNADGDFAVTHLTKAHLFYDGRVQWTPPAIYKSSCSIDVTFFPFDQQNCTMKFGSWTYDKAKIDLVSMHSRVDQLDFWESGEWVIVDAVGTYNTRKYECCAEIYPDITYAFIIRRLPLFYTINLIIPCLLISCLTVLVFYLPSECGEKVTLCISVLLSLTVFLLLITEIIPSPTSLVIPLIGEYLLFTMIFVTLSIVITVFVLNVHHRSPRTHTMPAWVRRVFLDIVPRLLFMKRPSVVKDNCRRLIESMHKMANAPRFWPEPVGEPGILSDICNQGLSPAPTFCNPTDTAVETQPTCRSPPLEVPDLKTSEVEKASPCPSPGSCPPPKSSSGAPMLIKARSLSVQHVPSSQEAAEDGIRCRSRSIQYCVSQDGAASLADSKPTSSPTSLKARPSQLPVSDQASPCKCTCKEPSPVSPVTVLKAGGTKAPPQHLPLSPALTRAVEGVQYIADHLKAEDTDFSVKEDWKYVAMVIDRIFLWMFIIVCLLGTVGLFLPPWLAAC
# T1 sequence (P12390 whole entry): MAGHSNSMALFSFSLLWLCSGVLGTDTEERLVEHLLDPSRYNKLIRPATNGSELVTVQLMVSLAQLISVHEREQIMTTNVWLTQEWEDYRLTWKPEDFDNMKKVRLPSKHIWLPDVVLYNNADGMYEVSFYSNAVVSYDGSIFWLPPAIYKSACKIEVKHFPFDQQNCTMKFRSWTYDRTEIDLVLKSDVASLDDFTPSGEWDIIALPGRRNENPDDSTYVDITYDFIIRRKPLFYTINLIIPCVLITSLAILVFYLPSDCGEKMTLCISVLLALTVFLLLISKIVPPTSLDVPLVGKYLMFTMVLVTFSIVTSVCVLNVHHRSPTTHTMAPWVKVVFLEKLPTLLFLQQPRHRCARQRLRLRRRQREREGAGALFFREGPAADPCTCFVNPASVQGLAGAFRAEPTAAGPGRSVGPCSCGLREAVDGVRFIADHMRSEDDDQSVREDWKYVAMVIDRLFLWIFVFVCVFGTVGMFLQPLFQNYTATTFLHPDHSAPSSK
# In short: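 [3H]nicotine (0.2 nM) binding to rat cortical membranes, with 200 µM diisopropyl fluorophosphate, 120 min at 0–4 °C, triplicate. Nonspecific binding with 1 µM nicotine. Percent inhibition at 100 µM test agent; mean ± SEM, n = 4.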
# [3] = target: T1, Neuronal acetylcholine receptor; alpha4/beta2; assay: The compound was evaluated for percentage inhibition of binding of [3H]- nicotine to Nicotinic acetylcholine receptor alpha4-beta2 in Rat Cerebral Cortical Membranes; format: protein-complex assay
# In short: (§1)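 Rat cerebral cortex membranes with 0.2 nM [3H]nicotine in HEPES binding buffer pH 7.4 containing 200 µM diisopropyl fluorophosphate. Incubation was 120 min at 0–4 °C, in triplicate. Nonspecific binding used 1 µM nicotine. Samples were filtered through polyethylenimine-soaked GF/B filters and counted.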
# [4] = target: T2, Muscarinic acetylcholine receptor M1 (Homo sapiens) (UniProt P11229); assay: Percentage inhibition of binding of [3H]quinuclidinyl benzilate to […] Muscarinic acetylcholine receptor M1 transfected in membranes of CHO cells; format: cell membranes; details: concentration not given here
# T2 sequence (whole entry): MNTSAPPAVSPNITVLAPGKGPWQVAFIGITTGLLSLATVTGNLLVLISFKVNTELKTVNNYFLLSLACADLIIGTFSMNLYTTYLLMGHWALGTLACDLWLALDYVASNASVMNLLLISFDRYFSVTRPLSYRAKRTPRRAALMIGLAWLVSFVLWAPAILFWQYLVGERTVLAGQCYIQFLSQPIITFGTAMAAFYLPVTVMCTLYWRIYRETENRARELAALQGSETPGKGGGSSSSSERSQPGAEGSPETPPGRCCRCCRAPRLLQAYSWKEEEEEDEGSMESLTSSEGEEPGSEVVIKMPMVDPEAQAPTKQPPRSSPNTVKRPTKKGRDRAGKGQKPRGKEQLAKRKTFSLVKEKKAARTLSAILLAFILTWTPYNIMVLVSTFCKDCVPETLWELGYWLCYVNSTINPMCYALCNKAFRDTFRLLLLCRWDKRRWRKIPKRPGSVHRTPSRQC
# [5] = target: T3, Muscarinic acetylcholine receptor M1 (Rattus norvegicus, UniProt P08482); assay: Inhibition of binding of [3H]quinuclidinyl benzilate to Muscarinic acetylcholine receptor M1 in rat cerebral cortical membranes at 100 uM concentration; format: cell membranes, Membrane
# T3 sequence (P08482 whole entry): T2 sequence (whole entry) with A5V, T254S, P309S, R320K, A337G, I413V
# In short: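 Rat cortical membranes with 0.2 nM [3H]quinuclidinyl benzilate in HEPES pH 7.4 with 10 mM MgCl2 and 100 mM NaCl, 30 min at 37 °C, triplicate. Atropine 1 µM defined nonspecific binding. Percent inhibition was read at 100 µM test agent; mean ± SEM, n = 4.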
# [6] = target: T3, Muscarinic acetylcholine receptor M1; assay: The compound was evaluated for inhibition of binding of [3H]quinuclidinyl benzilate to Muscarinic acetylcholine receptor M1 in Rat Cerebral Cortical Membranes
# In short: (§2)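 Rat cerebral cortex membranes were homogenised in 50 mM Tris-HCl pH 7.4 and diluted in HEPES binding buffer. They were incubated with 0.2 nM [3H]quinuclidinyl benzilate in 20 mM HEPES pH 7.4 with 10 mM MgCl2 and 100 mM NaCl for 30 min at 37 °C, in triplicate. Nonspecific binding used 1 µM atropine. Filtration was followed by scintillation counting.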
# [7] = target: T4, Muscarinic acetylcholine receptor M3 (Homo sapiens, UniProt P20309); assay: Inhibition of binding of [3H]quinuclidinyl benzilate to muscarinic receptors in membranes of CHO cells transfected with […] Muscarinic acetylcholine receptor M3; format: cell membranes; details: concentration not given here
# Target sequence in this assay (P20309 whole entry, looked up): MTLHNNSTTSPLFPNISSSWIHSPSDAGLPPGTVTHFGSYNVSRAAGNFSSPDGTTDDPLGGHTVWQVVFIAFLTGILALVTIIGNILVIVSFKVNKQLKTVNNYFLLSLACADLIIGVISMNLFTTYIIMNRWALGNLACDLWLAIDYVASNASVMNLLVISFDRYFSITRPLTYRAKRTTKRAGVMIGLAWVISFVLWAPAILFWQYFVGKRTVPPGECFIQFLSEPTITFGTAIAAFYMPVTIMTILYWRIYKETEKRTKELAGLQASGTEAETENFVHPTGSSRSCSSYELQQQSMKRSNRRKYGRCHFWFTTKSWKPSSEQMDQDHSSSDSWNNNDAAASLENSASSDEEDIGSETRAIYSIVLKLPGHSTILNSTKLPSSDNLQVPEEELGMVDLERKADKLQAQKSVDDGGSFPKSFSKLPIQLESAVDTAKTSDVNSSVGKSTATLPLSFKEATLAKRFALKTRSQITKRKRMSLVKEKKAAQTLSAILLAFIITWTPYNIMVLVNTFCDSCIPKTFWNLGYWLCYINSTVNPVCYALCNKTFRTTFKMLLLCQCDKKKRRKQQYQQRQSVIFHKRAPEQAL
# [8] = target: T4, Muscarinic acetylcholine receptor M3; assay: Inhibition of binding of [3H]quinuclidinyl benzilate to human Muscarinic acetylcholine receptor M3 in membranes of transfected CHO cells at 100 uM concentration; details: Membrane
# Target sequence in this assay (P20309 whole entry, looked up): as above
# [9] = target: T5, Muscarinic acetylcholine receptor M1 (Rattus norvegicus) (UniProt P08482); assay: (§3) Percentage inhibition of binding of [3H]quinuclidinyl benzilate to muscarinic receptors in membranes of CHO cells transfected with Muscarinic acetylcholine receptor M1; format: cell membranes; details: concentration not given here
# T5 sequence (whole entry): T2 sequence (whole entry) with A5V, T254S, P309S, R320K, A337G, I413V
# In short: (§4)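 Membranes from CHO cells expressing human M1–M4 receptors in 25 mM sodium phosphate pH 7.4 with 5 mM MgCl2, 30 min at 37 °C, triplicate. [3H]quinuclidinyl benzilate was 0.2 nM for M1 and M3 and 0.1 nM for M2 and M4. Nonspecific binding used 10 µM atropine for M1 and 1 µM for the others.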
# [10] = target: T3, Muscarinic acetylcholine receptor M1; assay: Inhibition of binding of [3H]oxotremorine M to Muscarinic acetylcholine receptor M1 in rat cerebral cortical membranes; format: cell membranes, Membrane
# In short: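 Agonist radioligand assay: rat cortical membranes with 2 nM [3H]oxotremorine M in 25 mM sodium phosphate pH 7.4 with 5 mM MgCl2, 2 h at 25 °C, in triplicate. Nonspecific binding used 5 µM atropine. Filtration followed by scintillation counting.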
# [11] = target: T3, Muscarinic acetylcholine receptor M1; assay: Affinity versus [3H]oxotremorine M (agonist) binding to Muscarinic acetylcholine receptor M1 in Rat Cerebral Cortical Membranes, (Kd=[…])
# [12] = target: T6, Muscarinic acetylcholine receptor M4 (Rattus norvegicus) (UniProt P08485); assay: Inhibition of binding of [3H]quinuclidinyl benzilate to Muscarinic acetylcholine receptor M4 […] at 300 uM concentration; format: cell membranes; details: Membrane
# T6 sequence (whole entry): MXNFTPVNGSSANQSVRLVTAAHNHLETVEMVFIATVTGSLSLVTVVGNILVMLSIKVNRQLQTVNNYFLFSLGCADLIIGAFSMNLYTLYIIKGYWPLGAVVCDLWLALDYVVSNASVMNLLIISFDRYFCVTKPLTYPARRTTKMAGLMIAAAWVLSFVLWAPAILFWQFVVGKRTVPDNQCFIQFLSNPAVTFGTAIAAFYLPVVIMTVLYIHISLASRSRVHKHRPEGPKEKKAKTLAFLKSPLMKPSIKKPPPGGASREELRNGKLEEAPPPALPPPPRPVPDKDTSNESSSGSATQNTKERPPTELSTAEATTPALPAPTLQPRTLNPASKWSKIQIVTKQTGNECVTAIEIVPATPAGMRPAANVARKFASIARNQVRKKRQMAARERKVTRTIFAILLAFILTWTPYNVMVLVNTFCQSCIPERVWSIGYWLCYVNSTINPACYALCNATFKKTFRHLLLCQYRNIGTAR
# [13] = target: Muscarinic acetylcholine receptor M3 (Rattus norvegicus) (UniProt P08483); assay: Percentage inhibition of binding of [3H]quinuclidinyl benzilate to muscarinic receptors in membranes of CHO cells transfected with Muscarinic acetylcholine receptor M3; format: cell membranes; details: concentration not given here
# [14] = target: T1, Neuronal acetylcholine receptor; alpha4/beta2; assay: Inhibition of binding of [3H]nicotine to Nicotinic acetylcholine receptor alpha4-beta2 in rat cerebral cortical membranes; format: cell membranes, Membrane
# In short: as §1
# [15] = target: T6, Muscarinic acetylcholine receptor M4 (Rattus norvegicus); assay: (§5) Inhibition of binding of [3H]quinuclidinyl benzilate to muscarinic receptors in membranes of CHO cells transfected with Muscarinic acetylcholine receptor M4; format: cell membranes; details: concentration not given here
# In short: as §4
# [16] = target: T7, Muscarinic acetylcholine receptor M2 (Rattus norvegicus, UniProt P10980); assay: (§6) Inhibition of binding of [3H]quinuclidinyl benzilate to muscarinic receptors in membranes of CHO cells transfected with Muscarinic acetylcholine receptor M2; format: cell membranes
# T7 sequence (P10980 whole entry): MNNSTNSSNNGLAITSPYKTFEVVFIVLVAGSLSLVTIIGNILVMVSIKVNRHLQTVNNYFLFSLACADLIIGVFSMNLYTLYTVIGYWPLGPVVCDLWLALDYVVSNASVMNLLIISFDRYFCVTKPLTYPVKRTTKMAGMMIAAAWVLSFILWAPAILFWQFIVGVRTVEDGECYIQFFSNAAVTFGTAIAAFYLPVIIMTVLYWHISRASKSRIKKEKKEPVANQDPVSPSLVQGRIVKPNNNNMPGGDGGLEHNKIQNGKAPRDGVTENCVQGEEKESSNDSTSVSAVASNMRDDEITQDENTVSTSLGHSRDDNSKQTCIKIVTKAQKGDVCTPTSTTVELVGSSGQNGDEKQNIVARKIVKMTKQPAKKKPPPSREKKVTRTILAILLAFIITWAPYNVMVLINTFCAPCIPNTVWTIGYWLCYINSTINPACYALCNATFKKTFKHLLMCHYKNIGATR
# In short: as §4
# [17] = target: Muscarinic acetylcholine receptor M2 (Homo sapiens) (UniProt P08172); assay: Inhibition of binding of [3H]quinuclidinyl benzilate to Muscarinic acetylcholine receptor M2 in membranes of transfected CHO cells
# [18] = target: Muscarinic acetylcholine receptor M1 (Homo sapiens) (UniProt P11229); assay: Inhibition of binding of [3H]quinuclidinyl benzilate to human Muscarinic acetylcholine receptor M1 in membranes of transfected CHO cells at 300 uM concentration; details: Membrane
# [19] = target: T2, Muscarinic acetylcholine receptor M1 (Homo sapiens); assay: as §3; format: cell membranes; details: concentration not given here
# In short: as §4
# [20] = target: T3, Muscarinic acetylcholine receptor M1; assay: Inhibition of binding of [3H]quinuclidinyl benzilate to Muscarinic acetylcholine receptor M1 in rat cerebral cortical membranes; format: cell membranes, Membrane
# In short: as §2
# [21] = target: T3, Muscarinic acetylcholine receptor M1; assay: Affinity versus [3H]quinuclidinyl benzilate (antagonist) binding to Muscarinic acetylcholine receptor M1 in Rat Cerebral Cortical Membranes,
# In short: as §2
# [22] = target: T4, Muscarinic acetylcholine receptor M3; assay: Inhibition of binding of [3H]quinuclidinyl benzilate to muscarinic receptors in membranes of CHO cells transfected with Muscarinic acetylcholine receptor M3; format: cell membranes
# Target sequence in this assay (P20309 whole entry): as the sequence (P20309 whole entry, looked up) above
# [23] = target: T8, Muscarinic acetylcholine receptor M2 (Homo sapiens, UniProt P08172); assay: as §6; format: cell membranes
# T8 sequence (P08172 whole entry): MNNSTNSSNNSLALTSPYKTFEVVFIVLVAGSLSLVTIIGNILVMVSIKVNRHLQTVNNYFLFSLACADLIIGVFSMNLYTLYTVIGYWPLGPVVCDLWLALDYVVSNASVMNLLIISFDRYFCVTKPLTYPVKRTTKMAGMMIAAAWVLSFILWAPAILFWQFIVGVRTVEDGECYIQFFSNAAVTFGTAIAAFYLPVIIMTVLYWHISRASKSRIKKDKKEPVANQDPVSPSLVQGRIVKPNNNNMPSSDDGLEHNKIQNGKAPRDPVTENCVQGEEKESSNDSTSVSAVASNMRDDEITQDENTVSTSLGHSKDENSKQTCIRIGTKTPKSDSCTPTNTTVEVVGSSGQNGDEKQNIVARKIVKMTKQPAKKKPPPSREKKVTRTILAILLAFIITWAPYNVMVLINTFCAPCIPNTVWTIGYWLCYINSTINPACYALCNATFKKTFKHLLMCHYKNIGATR
# [24] = target: T9, Muscarinic acetylcholine receptor M4 (Homo sapiens, UniProt P08173); assay: as §5; format: cell membranes
# T9 sequence (P08173 whole entry): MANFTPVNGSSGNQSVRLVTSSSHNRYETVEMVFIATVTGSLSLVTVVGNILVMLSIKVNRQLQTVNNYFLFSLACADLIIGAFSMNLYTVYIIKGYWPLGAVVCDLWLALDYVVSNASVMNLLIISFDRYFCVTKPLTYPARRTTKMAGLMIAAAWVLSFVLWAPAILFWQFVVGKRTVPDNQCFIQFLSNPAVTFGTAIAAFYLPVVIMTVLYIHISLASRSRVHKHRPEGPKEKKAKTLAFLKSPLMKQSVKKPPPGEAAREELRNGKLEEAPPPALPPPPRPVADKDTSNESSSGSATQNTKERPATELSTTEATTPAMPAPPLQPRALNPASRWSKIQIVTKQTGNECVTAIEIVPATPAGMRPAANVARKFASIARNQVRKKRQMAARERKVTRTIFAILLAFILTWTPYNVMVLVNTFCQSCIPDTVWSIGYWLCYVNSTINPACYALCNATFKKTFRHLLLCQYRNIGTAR
# [25] = target: T5, Muscarinic acetylcholine receptor M1 (Rattus norvegicus); details: Membrane; 30 uM
# [26] = target: Muscarinic acetylcholine receptor M4 (Homo sapiens) (UniProt P08173); assay: Inhibition of binding of [3H]quinuclidinyl benzilate to Muscarinic acetylcholine receptor M4 in membranes of transfected CHO cells
# Chain of Muscarinic acetylcholine receptor M3 (Rattus norvegicus) (P08483 whole entry, looked up): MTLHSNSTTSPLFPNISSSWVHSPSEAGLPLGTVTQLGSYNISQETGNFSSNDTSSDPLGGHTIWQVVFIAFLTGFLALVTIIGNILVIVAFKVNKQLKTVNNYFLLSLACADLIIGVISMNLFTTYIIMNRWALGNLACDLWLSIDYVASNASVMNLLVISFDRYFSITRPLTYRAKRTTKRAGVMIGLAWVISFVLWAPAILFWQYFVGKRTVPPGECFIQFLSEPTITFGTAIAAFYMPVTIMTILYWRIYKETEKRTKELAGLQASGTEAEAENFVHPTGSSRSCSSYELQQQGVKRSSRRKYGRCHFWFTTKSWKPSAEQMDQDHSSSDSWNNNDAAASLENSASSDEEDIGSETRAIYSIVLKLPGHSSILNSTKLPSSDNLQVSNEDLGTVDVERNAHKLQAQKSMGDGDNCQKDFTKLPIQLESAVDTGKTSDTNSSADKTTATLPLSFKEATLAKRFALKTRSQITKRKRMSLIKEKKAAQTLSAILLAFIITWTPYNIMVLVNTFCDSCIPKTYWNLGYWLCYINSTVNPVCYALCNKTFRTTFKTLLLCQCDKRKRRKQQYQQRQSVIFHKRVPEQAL
smiles,measurement,setting,value
C[N+](C)(C)CCOC(N)=O,inhibition,[1],16%
COC(=O)C1=CCCN(C)C1 [ARECOLINE],Ki,[2],0.27 µM
same,Ki,[3],0.27 µM
COC(=O)C1=CCC2CCC1N2C (centres undefined),inhibition,[4],26%
same,Ki,[5],25 µM
same,Ki,[6],25 µM
same,inhibition,[7],28%
same,inhibition,[8],28%
COC(=O)[C@H]1CC2NC1CC[C@@H]2O (some centres undefined),inhibition,[9],2%
same,Ki,[10],18 µM
same,Ki,[11],18 µM
same,inhibition,[12],33%
same,inhibition,[13],0%
same,Ki,[14],4 µM
same,Ki,[3],4 µM
same,inhibition,[15],33%
same,Ki,[16],12 µM
same,Ki,[17],12 µM
same,inhibition,[18],2%
same,inhibition,[8],0%
CC(=O)OC1CC2CCCC1N2C (centres undefined),inhibition,[19],48%
same,Ki,[10],2.6 µM
same,Ki,[20],280 µM
same,Ki,[6],280 µM
same,Ki,[21],280 µM
same,Ki,[11],2.6 µM
same,Ki,[22],15 µM
same,Ki,[23],2.7 µM
same,Ki,[24],8.3 µM
same,Ki,[14],1.5 µM
same,Ki,[3],1.5 µM
same,inhibition,[25],48%
same,Ki,[17],2.7 µM
same,Ki,[26],8.3 µM
